NR2E3 ag-1: activates human photoreceptor nuclear receptor NR2E3; GST-NR2E3/biotin-RetCOR TR-FRET, 1536-well; inhibition of corepressor binding, % at 4.78 µM; AID 2300; 0.12% of 320,000 active; Q9Y5X4;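 active = percent inhibition above the cutoff of mean plus 3 SD of all tested compounds, set per screening campaign, cut at about 20% in these data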;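 note: 0% = DMSO wells and 100% = biotin wells as full block of FRET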
Target sequence (Q9Y5X4 whole entry, looked up): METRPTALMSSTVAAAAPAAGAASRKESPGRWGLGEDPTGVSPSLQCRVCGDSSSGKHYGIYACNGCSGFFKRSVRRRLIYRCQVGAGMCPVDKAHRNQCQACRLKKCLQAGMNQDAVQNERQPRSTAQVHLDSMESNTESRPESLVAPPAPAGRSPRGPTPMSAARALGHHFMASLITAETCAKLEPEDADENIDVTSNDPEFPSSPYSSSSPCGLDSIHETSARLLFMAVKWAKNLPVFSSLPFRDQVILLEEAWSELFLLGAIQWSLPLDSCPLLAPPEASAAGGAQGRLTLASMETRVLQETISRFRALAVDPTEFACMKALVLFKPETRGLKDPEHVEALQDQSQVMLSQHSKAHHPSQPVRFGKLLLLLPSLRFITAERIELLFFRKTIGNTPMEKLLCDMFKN
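Material: NR2E3–RetCOR corepressor complex / Incubation: Compound–protein incubation for 5 h at 4 °C / Dosing: compound at 4.8 µM, single dose / Detection: time-resolved FRET / Benchmarks: high control biotin, low control 0.6% DMSO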
NR2E3 ag-2: human photoreceptor-specific nuclear receptor agonism; AID 602229; CHO-S Gal4-NCOR/VP16-NR2E3 two-hybrid, luciferase; 0.35% of 360,000 active; inhibition of corepressor binding, % at 3.98 µM; Q9Y5X4;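 active = inhibition above the mean of all tested compounds plus 3 SD, cut at about 70% in these data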;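 note: 0% = DMSO with NR2E3 transfected cells and 100% = cells lacking NR2E3 construct; higher means lower luciferase signal from less NR2E3 corepressor binding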
JMJD2C inh: inhibitors of human GASC-1 (JMJD2C) demethylase; 0.069% of 330,000 active; Q9H3R0; GST-JMJD2C(1-420) H3K9me3 demethylation, DELFIA europium; inhibition, % at 2.35 µM;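 active = more than half of a compound's replicate wells show inhibition beyond 50%, single wells judged on their own value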;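 note: signal counts dimethyl H3K9 product captured on neutravidin plate; 0% = median of DMSO wells and 100% = 0.3 times that DMSO median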
SMARCA2 activ: SMARCA2 function activation, primary screen; MG213 cells, MMTV-luciferase reporter, dexamethasone, overnight; activation, % at 9.1 µM; 1% of 370,000 active; AID 652017; in the data active = activation above about 7.8%;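 note: 0% = vehicle wells and 100% = reference activator wells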
DAX1 inh-1: NR0B1 (DAX1) inhibition; P51843; HEK293 Gal4-DAX1 luciferase reporter, luminescence; inhibition, % at 6.75 µM; 0.99% of 340,000 active; AID 504766;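 active = inhibition above the mean over all tested compounds plus 3 SD, cut at about 4.2% in these data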;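 note: 0% = DAX1-transfected cells with DMSO and 100% = empty-vector control cells with DMSO; inhibition shows as a rise in luminescence from relieved DAX1 repression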
Target sequence (P51843 207-470 limits assumed): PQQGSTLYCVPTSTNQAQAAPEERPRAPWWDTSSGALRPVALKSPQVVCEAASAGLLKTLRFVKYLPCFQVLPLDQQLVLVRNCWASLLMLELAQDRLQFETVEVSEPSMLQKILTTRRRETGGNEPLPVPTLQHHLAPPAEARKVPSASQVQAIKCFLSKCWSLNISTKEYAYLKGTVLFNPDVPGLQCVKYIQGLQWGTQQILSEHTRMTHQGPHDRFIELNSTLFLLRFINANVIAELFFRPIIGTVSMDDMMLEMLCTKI
DAX1 inh-2: DAX1 (NR0B1) inhibition, primary screen; HEK293T StAR-luciferase reporter, SF-1/DAX-1 repression relief; inhibition, % at 6.8 µM; 1.1% of 370,000 active;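 active = inhibition above the mean over all tested compounds plus 3 SD, cut at about 3.6% in these data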;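 note: 0% = DAX-1 cells with DMSO and 100% = cells lacking DAX-1 with DMSO; higher inhibition means more luminescence from relief of DAX-1 repression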
SMARCA2 conf: SMARCA2 activation, confirmation screen. 30% of 3,500 active. activation, % at 9.1 µM. shares compounds with SMARCA2 activ. MG213 cells, MMTV-luciferase with dexamethasone, luminescence, overnight; MG213 cells expressing E1A, Rb sequestered; DMSO wells 0%, reference activator 100%;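 active = activation above its plate's cutoff, the mean activation of tested wells plus 3 SD, cut at about 7.9% in these data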
GAL4-VP16 Luc: activates GAL4-VP16 luciferase, flagging SMARCA2 activator hits; shares compounds with SMARCA2 activ; AID 686939; HEK293 GAL4-VP16 pG5luc reporter, luciferase luminescence; scaled: DMSO wells 0%, SAHA wells 100%; activation, % at 9.1 µM; 41% of 3,500 active;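 active = activation above the solvent-only control well mean plus 3 SD, averaged across control plates, cut at about 5.2% in these data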
* hit, by the source's call; · = no result given; ! = not confirmed by another sample. Sampled rows, rich in hits. Any-hit rate of the full collection: about 3.2%.

SMILES | NR2E3 ag-1 | NR2E3 ag-2 | JMJD2C inh | SMARCA2 activ | DAX1 inh-1 | DAX1 inh-2 | SMARCA2 conf | GAL4-VP16 Luc
Cc1cc(C)c(C)c(S(=O)(=O)NCC(=O)Nc2ccccc2F)c1C | · | -5.9 | 25.2 | 0.8 | 0.4 | 1.2 | · | ·
COc1ccc(CCC2(C)NC(=O)NC2=O)cc1 (stereo not drawn) | 2.9 | -31.8 | 3.0 | 8.1* | 0.4 | -0.8 | 1.3 | 1.7
CCc1ccc(OCC(=O)Nc2ncn[nH]2)cc1 | -0.1 | -15.0 | 17.4 | 8.1* | 1.6 | 1.3 | 11.4* | 8.7*
Cc1ccc(/C=c2/sc3n(c2=O)CCCN=3)o1 | -5.0 | -102.1 | -5.8 | 8.7* | 2.5 | 1.0 | 5.5 | 4.1
CC(C)(C)OC(=O)N1CCC(CNC(=O)Nc2ccccc2)CC1 | -2.6 | -11.7 | 5.3 | -0.1 | 1.9 | -0.6 | · | ·
O=C(CCc1ccccc1)N[C@H]1[C@@H](OC(=O)c2ccco2)CCC[C@]12C(=O)N(Cc1ccccc1)c1ccccc12 | · | · | · | -2.5 | · | -0.3 | · | ·
CCN(C(=O)COC(=O)c1c(-c2ccccc2)noc1C)C1CCS(=O)(=O)C1 (stereo not drawn) | 3.3 | 13.0 | 2.1 | 8.6* | 0.8 | -0.6 | -2.9 | 0.8
CCCC(=O)O[C@]1(C(=O)COC(C)=O)CC[C@H]2[C@@H]3C[C@H](F)C4=CC(=O)C=C[C@]4(C)[C@@]3(F)[C@@H](O)C[C@@]21C | 3.1 | 20.0 | -16.8 | 11.4* | 1.7 | 0.4 | -2.5 | 2.1
CN(C)c1ccc(NC(=O)NC2CCCCN(Cc3cccc(Cl)c3)C2=O)cc1 (stereo not drawn) | · | · | · | -0.7 | · | -1.4 | · | ·
O=C(COc1ccc(C(=O)c2ccccc2)cc1)Nc1ncccc1O | 1.0 | -7.2 | 1.2 | -0.8 | 0.2 | -1.5 | · | ·
CC1=[N+]([O-])C(C)(C)C(c2ccc(Br)cc2)=[N+]1[O-] | -1.1 | 0.5 | 5.8 | 12.4* | -1.0 | -0.2 | 0.8 | 0.4
COc1ccc(C(=O)NC(C(=O)NCc2ccccc2OC)C(C)C)cc1 (stereo not drawn) | 2.2 | 1.1 | -7.7 | -4.6 | 0.7 | -1.0 | · | ·
COC(=O)[C@H](C(C)C)N1Cc2nnn(Cc3ccccc3)c2-c2ccccc2S1(=O)=O | · | · | · | 1.5 | · | -1.0 | · | ·
Cc1ccc(NC(=O)C2CCCN2S(=O)(=O)c2cccnc2)c(C)c1 (stereo not drawn) | · | · | · | -1.7 | · | -0.1 | · | ·
COc1cccc(C(=O)Nc2ccc(C(=O)NCC3COc4ccccc4O3)cc2)c1 (stereo not drawn) | · | · | · | -2.3 | · | -1.7 | · | ·
Oc1[nH]c(N=C2N=c3ccccc3=N2)c2ccccc12 | -5.0 | -19.0 | -8.3 | 14.3* | -1.0 | -0.7 | 6.9 | 37.4*
CC(=O)Nc1ccc2c(c1)ncn2-c1ccccc1 | 2.1 | -115.5 | 1.9 | 11.6* | · | 2.4 | 15.7* | 7.3*
O=C1C(C=NCCCN2CCCC2=O)=C(O)c2ccccc21 | 5.2 | -80.1 | 1.9 | 8.5* | 1.9 | 2.1 | 7.1 | 5.7*
O=C(NC(=S)Nc1cccc(O)c1)c1ccco1 | 1.3 | -80.0 | -6.7 | 9.1* | 3.7 | 1.0 | 5.9 | 7.6*
COc1ccc(-c2cc(-c3cc(OC)ccc3O)[nH]n2)cc1 | 3.9 | -153.8 | -6.4 | 0.2 | 3.0 | 0.6 | · | ·
COC(=O)C1CN(Cc2ccc(OC)cc2)CCS(=O)(=O)N1Cc1ccc(F)cc1 (stereo not drawn) | · | · | · | -5.8 | · | -0.4 | · | ·
Cc1ccc(S(=O)(=O)c2nc(-c3ccc(F)cc3)oc2N2CCOCC2)cc1 | 5.1 | 3.9 | -1.3 | 11.5* | -0.7 | 0.0 | -1.9 | -1.0
CCN(CC)CCn1c2ccccc2c2nc3ccccc3nc21 | 2.2 | -110.9 | -6.2 | 34.2* | 2.1 | -0.6 | 110.5* | -1.5
Cc1ccc(NC(=O)c2sc3nc(C)cc(C)c3c2N)cc1 | 3.0 | -103.5 | 2.7 | 9.9* | 4.2 | 2.4 | 6.8 | 15.2*
C/C(=N\Nc1nccnc1Cl)c1ccc(Br)cc1 | · | -127.9 | 3.8 | 2.5 | 0.6 | 1.9 | · | ·
SMILES | NR2E3 ag-1 | NR2E3 ag-2 | JMJD2C inh | SMARCA2 activ | DAX1 inh-1 | DAX1 inh-2 | SMARCA2 conf | GAL4-VP16 Luc
Cc1ccnc(NC(=O)Cn2cc([N+](=O)[O-])cn2)c1 | -1.8 | -66.0 | 2.3 | 16.1* | 1.7 | 3.6 | 7.4 | 5.8*
Cc1ccc(C(=O)C2CCN(CC(=O)N(C)C3CCCCC3)CC2)cc1 | · | · | · | -7.0 | · | -1.2 | · | ·
COc1ccc(C2CC(O)(c3ccccc3)Oc3cc(OC)c(OC)c(OC)c32)cc1 (stereo not drawn) | 2.0 | 4.3 | 2.2 | 1.1 | 0.9 | -0.5 | · | ·
O=C(NCc1ccccc1Cl)c1cc(=O)[nH]c2ccccc12 | -0.7 | -17.3 | 0.0 | 8.4* | -0.6 | 0.2 | 3.5 | 1.2
CCC(=O)c1ccccc1OCC(=O)Nc1c(C)cccc1C | 0.1 | -3.6 | -3.7 | -2.2 | -0.2 | -0.3 | · | ·
F[B-](F)(F)COCc1ccccc1C#Cc1ccccc1 | · | · | · | 18.0* | · | 0.9 | 17.2* | 3.2
COc1ccc2nc(C)cc(Nc3ccc(N4CCN(C)CC4)cc3)c2c1 | 0.3 | -61.5 | -4.5 | 74.3* | -0.8 | 0.0 | 133.4* | -1.2
CN(C)c1nn2c(-c3ccccc3)nnc2o1 | · | 4.4 | · | 8.8* | -0.1 | 0.4 | -0.2 | 2.9
ClCc1cc2ccccc2nc1Cl | 1.1 | -29.8 | 0.3 | -4.6 | -1.4 | 0.3 | · | ·
O=C(NCCc1ccc(F)cc1)c1coc(=O)c(Br)c1 | 0.1 | 7.9 | 2.6 | 27.1* | 1.3 | 0.2 | -8.2 | 4.4
COc1cccc(NC(=O)Cc2ccccc2)c1 | 4.1 | -28.1 | 15.2 | 5.3 | 2.0 | 1.1 | · | ·
COc1ccccc1C(=O)NC1CCCCN(Cc2ccccc2C)C1=O (stereo not drawn) | · | · | · | -2.2 | · | -1.1 | · | ·
CCCCCCCCN1C(=O)[C@@H](CC(=O)NCCCOCCCC)C[C@@]2(C(=O)OC)C1=C[C@H](COCc1ccccc1)O[C@@H]2C | · | · | · | -0.3 | · | -0.6 | · | ·
O=c1[nH]c(=O)n([C@H]2C[C@H](O)[C@@H](CO)O2)cc1F | 4.1 | 10.4 | -9.2 | -3.0 | -2.7 | -4.6 | · | ·
COc1cc(/C=C/c2ccc3cccc(O)c3n2)cc(Cl)c1OC | 0.7 | -171.2 | 1.9 | 11.6* | 0.7 | 0.2 | -6.0 | 33.7*
COc1nc(C)nc2c1sc1nc3c(cc12)COC(C)(C)C3 | 2.1 | -87.0 | -4.1 | 10.1* | 2.2 | 3.9* | 4.3 | 13.3*
COc1ccc(/C(C)=N/NC(=O)CNC(=O)c2ccco2)cc1 | 0.5 | 3.2 | -17.0 | 4.1 | 0.1 | 0.2 | · | ·
C=CCS/C(N)=N\N=C\c1c(O)ccc2ccccc12 | 2.8 | -149.7 | -4.6 | 11.7* | 4.2 | 3.4 | 12.3* | 8.7*
N#C/C(=C/c1ccc(N2CCOCC2)o1)c1nc2ccccc2[nH]1 | -7.5 | -151.2 | · | 9.7* | 2.9 | 2.4 | 16.3* | 16.6*
